These results are taken from the array DNA melting data of Ke et al. (doi:10.1101/2024.01.08.574731).

The nature of data set [1]: folding enthalpy; higher = less favourable; fluorescence melt of hairpins on a sequencing array, two-state fit. The following applies: sodium 0.088 M. The gist of the method:
(§1)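 Folding enthalpy and melting temperature were estimated with bootstrapped two-state fits and combined across four replicates by inverse-variance weighting, with fitted temperatures raised by 9.35 °C to match UV melts. The data were Cy3 fluorescence of library hairpins, with annealed Cy3 and quencher oligos, on a sequenced MiSeq flow cell in 50 mM Na-HEPES pH 8.0, 25 mM NaCl, imaged in 2.5 °C steps up to 60 °C and normalised to pre-quench Cy3 and control constructs.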

Data set [2] is described as follows: melting temperature; fluorescence melt of hairpins on a sequencing array, two-state fit, raised by 9.35 °C to match UV melts. To be noted: sodium 0.088 M. A digest of the protocol:
as §1

Regarding GATACTGGAAACAGTGTC ((.((((....)))).)), the folding enthalpy in data set [1] is -25.9 kcal/mol. In addition, the Tm in data set [2] is 44.7 °C.
For GATAGAGAAATCTATC ((((((....)))))), the folding enthalpy in data set [1] is -21.5 kcal/mol. The Tm in data set [2] was 36.8 °C.
On the same counts, the results for GATAGCCGAAAGGCAATC (((.(((....))).))) are -19.1 kcal/mol and 46 °C.
On the same counts, the results for GATAGCGGAAACGTTATC ((((.((....)).)))) are -34.8 kcal/mol and 42.3 °C.
On the same counts, the results for GATAGCGGAAACGTTGTC ((.(.((....)).).)) are -16.1 kcal/mol and 27.5 °C.
With GATAGGAAACTATC (((((....))))), the folding enthalpy in data set [1] is -15.4 kcal/mol. Moreover, the Tm in data set [2] is 40.2 °C.
Turning to GATAGGACGAAAGTCATC (((..(((....)))))), in data set [1], the folding enthalpy was -7.28 kcal/mol. In data set [2], the Tm came to 25.2 °C.
Consider GATAGGCGAAAGCCATC (((.(((....)))))), for which the folding enthalpy in data set [1] is -12.6 kcal/mol. Also, the Tm in data set [2] amounted to 40.3 °C.
On the same counts, the results for GATAGGGAAACCTATC ((((((....)))))) are -34.7 kcal/mol and 47.6 °C.
On the same counts, the results for GATAGGGGAAACCCCATC (((.(((....))).))) are -16.9 kcal/mol and 35.6 °C.
On the same counts, the results for GATAGGGGAAACCCTATC (((((((....))))))) are -42 kcal/mol and 54.9 °C.
As for GATATACGAAAGTACATC (((.(((....))).))), in data set [1], the folding enthalpy is -27.2 kcal/mol. Besides, the Tm in data set [2] worked out at 30.5 °C.
As to GATATACGAAAGTAGATC (((.(((....))).))), in data set [1], the folding enthalpy is -31.1 kcal/mol. Further, the Tm in data set [2] came to 44.1 °C.
On the same counts, the results for GATATGCGAAAGCAAATC (((.(((....))).))) are -24.3 kcal/mol and 40.1 °C.
On the same counts, the results for GATATGCGAAAGCACATC (((.(((....))).))) are -19.1 kcal/mol and 39.3 °C.
On the same counts, the results for GATATGGCGAAAGCCATC (((..(((....)))))) are -7.03 kcal/mol and 34.2 °C.
Regarding GATCAAAAGATTGATC ((((((....)))))), in data set [1], the folding enthalpy is -20.6 kcal/mol. Besides, in data set [2], the Tm stood at 33.3 °C.
On the same counts, the results for GATCAAACGATTGATC ((((((....)))))) are -25.3 kcal/mol and 39.9 °C.
On the same counts, the results for GATCAAACGGTTGATC ((((((....)))))) are -36 kcal/mol and 44.2 °C.
On the same counts, the results for GATCAAACGTTTGATC ((((((....)))))) are -41.4 kcal/mol and 51 °C.
On to GATCAAACTCTTGATC ((((((....)))))), for which, in data set [1], the folding enthalpy was -33.9 kcal/mol. The Tm in data set [2] came to 40.5 °C.
Take GATCAAACTTTGATC ((((((...)))))): in data set [1], the folding enthalpy was -31.6 kcal/mol. The Tm in data set [2] turned out to be 41.9 °C.
On the same counts, the results for GATCAAAGCCTTGATC ((((((....)))))) are -28.4 kcal/mol and 44.1 °C.
On to GATCAAAGGTTGATC ((((((...)))))), for which, in data set [1], the folding enthalpy was -27.2 kcal/mol. In data set [2], the Tm is 40 °C.
On the same counts, the results for GATCAAAGTTTGATC ((((((...)))))) are -27.1 kcal/mol and 42.7 °C.
On the same counts, the results for GATCAAATAGTTGATC ((((((....)))))) are -29.5 kcal/mol and 37.9 °C.
Take GATCAAATATTTGATC ((((((....)))))): the folding enthalpy in data set [1] was -48.2 kcal/mol. For the same sequence, the Tm in data set [2] is 47.1 °C.
On the same counts, the results for GATCAAATCCTTGATC ((((((....)))))) are -35.8 kcal/mol and 42.1 °C.
With GATCAAATCGTTGATC ((((((....)))))), in data set [1], the folding enthalpy was -30.6 kcal/mol. Further, the Tm in data set [2] stood at 42.4 °C.
On the same counts, the results for GATCAAATCTTTGATC ((((((....)))))) are -30.3 kcal/mol and 47.7 °C.
On the same counts, the results for GATCAAATGATTGATC ((((((....)))))) are -26.2 kcal/mol and 35.8 °C.
On the same counts, the results for GATCAAATGTTGATC ((((((...)))))) are -26.6 kcal/mol and 41.2 °C.
Regarding GATCAAATTTTTGATC ((((((....)))))), in data set [1], the folding enthalpy was -39 kcal/mol. For the same sequence, the Tm in data set [2] stood at 47.7 °C.
Take GATCAACACTTTGATC ((((((....)))))): the folding enthalpy in data set [1] was -37.8 kcal/mol. The Tm in data set [2] was determined as 47.6 °C.
With GATCAACAGTTTGATC ((((((....)))))), the folding enthalpy in data set [1] was -31.2 kcal/mol. Also, in data set [2], the Tm is 41.3 °C.
On the same counts, the results for GATCAACCAGTTGATC ((((((....)))))) are -41.9 kcal/mol and 50.4 °C.
On the same counts, the results for GATCAACCATTTGATC ((((((....)))))) are -32.8 kcal/mol and 42.3 °C.
On the same counts, the results for GATCAACCCTTTGATC ((((((....)))))) are -39.2 kcal/mol and 46.1 °C.
As for GATCAACCTATTGATC ((((((....)))))), in data set [1], the folding enthalpy was -29 kcal/mol. In addition, in data set [2], the Tm stood at 41.5 °C.
On the same counts, the results for GATCAACGAAAGTTAATC (((.(((....))).))) are -11.7 kcal/mol and 27.8 °C.
As for GATCAACGAAAGTTATC (((.(((....)))))), the folding enthalpy in data set [1] is -9.84 kcal/mol. Besides, the Tm in data set [2] was 25.4 °C.
On the same counts, the results for GATCAACGCGTTGATC ((((((....)))))) are -54.2 kcal/mol and 59.5 °C.
On the same counts, the results for GATCAACGGATTGATC ((((((....)))))) are -28 kcal/mol and 39.5 °C.
On the same counts, the results for GATCAACGTTTGATC ((((((...)))))) are -26.1 kcal/mol and 40.1 °C.
GATCAACTGCTTGATC ((((((....)))))): the folding enthalpy in data set [1] was -31.5 kcal/mol. The Tm in data set [2] was determined as 44 °C.
On the same counts, the results for GATCAACTTTTTGATC ((((((....)))))) are -37.8 kcal/mol and 43.3 °C.
On the same counts, the results for GATCAAGATTTTGATC ((((((....)))))) are -28.5 kcal/mol and 44.5 °C.
GATCAAGCCTTGATC ((((((...)))))): the folding enthalpy in data set [1] was -26.1 kcal/mol. In data set [2], the Tm was found to be 44.1 °C.
On the same counts, the results for GATCAAGCCTTTGATC ((((((....)))))) are -40.7 kcal/mol and 49.2 °C.
Consider GATCAAGCGATTGATC ((((((....)))))), for which the folding enthalpy in data set [1] was -39.6 kcal/mol. Besides, the Tm in data set [2] amounted to 48 °C.
On the same counts, the results for GATCAAGCTCTTGATC ((((((....)))))) are -38.9 kcal/mol and 48.3 °C.
For GATCAAGGATTTGATC ((((((....)))))), in data set [1], the folding enthalpy is -29.8 kcal/mol. The Tm in data set [2] was 49.1 °C.
For GATCAAGGTCTTGATC ((((((....)))))), the folding enthalpy in data set [1] is -37.5 kcal/mol. Also, the Tm in data set [2] came out at 48.6 °C.
On the same counts, the results for GATCAAGTCCTTGATC ((((((....)))))) are -38.2 kcal/mol and 49.7 °C.
On the same counts, the results for GATCAAGTGTTGATC ((((((...)))))) are -32 kcal/mol and 40.9 °C.
On the same counts, the results for GATCAAGTGTTTGATC ((((((....)))))) are -31.8 kcal/mol and 43.5 °C.
As for GATCAAGTTATTGATC ((((((....)))))), in data set [1], the folding enthalpy is -35.8 kcal/mol. Further, the Tm in data set [2] is 49.8 °C.
On the same counts, the results for GATCAAGTTTTGATC ((((((...)))))) are -29.4 kcal/mol and 45.4 °C.
Turning to GATCAATAACTTGATC ((((((....)))))), the folding enthalpy in data set [1] was -31.6 kcal/mol. Besides, the Tm in data set [2] is 39.4 °C.
On the same counts, the results for GATCAATAGCTTGATC ((((((....)))))) are -29.6 kcal/mol and 40.5 °C.
On the same counts, the results for GATCAATCAATTGATC ((((((....)))))) are -36 kcal/mol and 45 °C.
Regarding GATCAATCCGTTGATC ((((((....)))))), the folding enthalpy in data set [1] was -32.5 kcal/mol. Also, the Tm in data set [2] amounted to 47 °C.
Take GATCAATCTTTTGATC ((((((....)))))): the folding enthalpy in data set [1] was -34.1 kcal/mol. For the same sequence, the Tm in data set [2] is 46.5 °C.
On the same counts, the results for GATCAATGATTTGATC ((((((....)))))) are -32.7 kcal/mol and 44.8 °C.
As to GATCAATGCGTTGATC ((((((....)))))), the folding enthalpy in data set [1] is -45.6 kcal/mol. Besides, the Tm in data set [2] was determined as 50.9 °C.
On the same counts, the results for GATCAATGCTTGATC ((((((...)))))) are -28.5 kcal/mol and 43.2 °C.
Consider GATCAATGCTTTGATC ((((((....)))))), for which the folding enthalpy in data set [1] was -39.7 kcal/mol. The Tm in data set [2] amounted to 47.5 °C.
On the same counts, the results for GATCAATGTATTGATC ((((((....)))))) are -41.1 kcal/mol and 51 °C.
On the same counts, the results for GATCAATTGTTTGATC ((((((....)))))) are -35.9 kcal/mol and 46.1 °C.
Take GATCACAAGGTGATC ((((((...)))))): the folding enthalpy in data set [1] was -38.4 kcal/mol. For the same sequence, in data set [2], the Tm turned out to be 58.4 °C.
With GATCACACAGGTGATC ((((((....)))))), in data set [1], the folding enthalpy was -44.3 kcal/mol. Also, the Tm in data set [2] turned out to be 54.5 °C.
On the same counts, the results for GATCACACATGTGATC ((((((....)))))) are -38.1 kcal/mol and 57.9 °C.
For the sequence GATCACACCTGTGATC ((((((....)))))), the folding enthalpy in data set [1] was -47.3 kcal/mol. Further, in data set [2], the Tm stood at 57.2 °C.
On the same counts, the results for GATCACACGAAAGTGATC (((..(((....)))))) are -34.3 kcal/mol and 48.8 °C.
On the same counts, the results for GATCACAGCCGTGATC ((((((....)))))) are -44.6 kcal/mol and 57.8 °C.
On the same counts, the results for GATCACAGGAGTGATC ((((((....)))))) are -38.2 kcal/mol and 54.8 °C.
